Values joined by “and” are separate entries in the source; they are usually repeats but may differ in a detail not shown here. Identical values can stand only once.
System: Fibroblast
Assay: Multiplex assay against human fibroblast
Assay type: toxicity, cell-based
Method in brief: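 Compound was added to live cells that had been stained at seeding with Hoechst33342, BioTracker Green Microtubule Cytoskeleton Dye, MitoTracker Red and Annexin V Alexa Fluor 680, and imaging followed on a CQ1 microscope at 37°C and 5% CO2. CellPathfinder machine-learning gating divided cells into Hoechst high-intensity objects or normal cells, normal cells into healthy, pyknosed or fragmented nuclei, and pyknosed cells into mitotic or apoptotic. Tubulin, mitochondrial-mass and membrane-permeability phenotypes are per cents of healthy-nucleus cells.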

[1] = 12 h, 1 µM, compound concentration 1 uM, replicate 1
[2] = 12 h, 1 µM, compound concentration 1 uM, replicate 2
[3] = 12 h, 10 µM, compound concentration 10 uM, replicate 1
[4] = 12 h, 10 µM, compound concentration 10 uM, replicate 2
[5] = 24 h, 1 µM, compound concentration 1 uM, replicate 1
[6] = 24 h, 1 µM, compound concentration 1 uM, replicate 2
[7] = 24 h, 10 µM, compound concentration 10 uM, replicate 1
[8] = 24 h, 10 µM, compound concentration 10 uM, replicate 2
[9] = 48 h, 1 µM, compound concentration 1 uM, replicate 1
[10] = 48 h, 1 µM, compound concentration 1 uM, replicate 2
[11] = 48 h, 10 µM, compound concentration 10 uM, replicate 1
[12] = 48 h, 10 µM, compound concentration 10 uM, replicate 2

SMILES: CNC[C@H](O)c1ccc(O)c(O)c1 [EPINEPHRINE]
- Population Apoptotic (%) [1]: 36%
- Population Fragmented Nuclei (%) [1]: 17%
- Population Healthy Nuclei (%) [1]: 66%
- Population Hoechst High Intensity Objects (%) [1]: 1%
- Population Membrane Permeable-Phenotype (%) [1]: 1%
- Population Mitochondria Different-Phenotype (%) [1]: 3%
- Population Mitotic Cells (%) [1]: 63%
- Population Normal (%) [1]: 98%
- Population Pyknosed Nuclei (%) [1]: 16%
- Population Tubulin-Different-Phenotype (%) [1]: 15%
- Population Apoptotic (%) [2]: 40%
- Population Fragmented Nuclei (%) [2]: 38%
- Population Healthy Nuclei (%) [2]: 44%
- Population Membrane Permeable-Phenotype (%) [2]: 13%
- Population Mitochondria Different-Phenotype (%) [2]: 7%
- Population Mitotic Cells (%) [2]: 60%
- Population Pyknosed Nuclei (%) [2]: 17%
- Population Tubulin-Different-Phenotype (%) [2]: 42%
- Population Apoptotic (%) [3]: 40%
- Population Fragmented Nuclei (%) [3]: 18%
- Population Healthy Nuclei (%) [3]: 61%
- Population Hoechst High Intensity Objects (%) [3]: 3%
- Population Membrane Permeable-Phenotype (%) [3]: 1%
- Population Mitochondria Different-Phenotype (%) [3]: 6%
- Population Mitotic Cells (%) [3]: 60%
- Population Normal (%) [3]: 96%
- Population Pyknosed Nuclei (%) [3]: 20%
- Population Tubulin-Different-Phenotype (%) [3]: 23%
- Population Apoptotic (%) [4]: 32%
- Population Fragmented Nuclei (%) [4]: 39%
- Population Healthy Nuclei (%) [4]: 37%
- Population Hoechst High Intensity Objects (%) [4]: 7%
- Population Membrane Permeable-Phenotype (%) [4]: 12%
- Population Mitochondria Different-Phenotype (%) [4]: 8%
- Population Mitotic Cells (%) [4]: 67%
- Population Normal (%) [4]: 92%
- Population Pyknosed Nuclei (%) [4]: 23%
- Population Tubulin-Different-Phenotype (%) [4]: 55%
- Population Apoptotic (%) [5]: 54%
- Population Fragmented Nuclei (%) [5]: 12%
- Population Healthy Nuclei (%) [5]: 70%
- Population Hoechst High Intensity Objects (%) [5]: 0%
- Population Membrane Permeable-Phenotype (%) [5]: 0%
- Population Mitochondria Different-Phenotype (%) [5]: 3%
- Population Mitotic Cells (%) [5]: 45%
- Population Normal (%) [5]: 99%
- Population Pyknosed Nuclei (%) [5]: 16%
- Population Tubulin-Different-Phenotype (%) [5]: 11%
- Population Apoptotic (%) [6]: 23%
- Population Fragmented Nuclei (%) [6]: 38%
- Population Healthy Nuclei (%) [6]: 47%
- Population Hoechst High Intensity Objects (%) [6]: 3%
- Population Membrane Permeable-Phenotype (%) [6]: 12%
- Population Mitochondria Different-Phenotype (%) [6]: 6%
- Population Mitotic Cells (%) [6]: 76%
- Population Normal (%) [6]: 96%
- Population Pyknosed Nuclei (%) [6]: 14%
- Population Tubulin-Different-Phenotype (%) [6]: 32%
- Population Apoptotic (%) [7]: 65%
- Population Fragmented Nuclei (%) [7]: 16%
- Population Healthy Nuclei (%) [7]: 60%
- Population Hoechst High Intensity Objects (%) [7]: 3%
- Population Membrane Permeable-Phenotype (%) [7]: 0%
- Population Mitochondria Different-Phenotype (%) [7]: 5%
- Population Mitotic Cells (%) [7]: 34%
- Population Normal (%) [7]: 96%
- Population Pyknosed Nuclei (%) [7]: 23%
- Population Tubulin-Different-Phenotype (%) [7]: 21%
- Population Apoptotic (%) [8]: 38%
- Population Fragmented Nuclei (%) [8]: 39%
- Population Healthy Nuclei (%) [8]: 44%
- Population Membrane Permeable-Phenotype (%) [8]: 12%
- Population Mitochondria Different-Phenotype (%) [8]: 4%
- Population Mitotic Cells (%) [8]: 61%
- Population Pyknosed Nuclei (%) [8]: 15%
- Population Tubulin-Different-Phenotype (%) [8]: 51%
- Population Apoptotic (%) [9]: 50%
- Population Fragmented Nuclei (%) [9]: 17%
- Population Healthy Nuclei (%) [9]: 67%
- Population Hoechst High Intensity Objects (%) [9]: 1%
- Population Membrane Permeable-Phenotype (%) [9]: 0%
- Population Mitochondria Different-Phenotype (%) [9]: 6%
- Population Mitotic Cells (%) [9]: 50%
- Population Normal (%) [9]: 98%
- Population Pyknosed Nuclei (%) [9]: 15%
- Population Tubulin-Different-Phenotype (%) [9]: 23%
- Population Apoptotic (%) [10]: 38%
- Population Fragmented Nuclei (%) [10]: 41%
- Population Healthy Nuclei (%) [10]: 48%
- Population Membrane Permeable-Phenotype (%) [10]: 6%
- Population Mitochondria Different-Phenotype (%) [10]: 5%
- Population Mitotic Cells (%) [10]: 61%
- Population Pyknosed Nuclei (%) [10]: 10%
- Population Tubulin-Different-Phenotype (%) [10]: 45%
- Population Apoptotic (%) [11]: 77%
- Population Fragmented Nuclei (%) [11]: 20%
- Population Healthy Nuclei (%) [11]: 65%
- Population Hoechst High Intensity Objects (%) [11]: 2%
- Population Membrane Permeable-Phenotype (%) [11]: 2%
- Population Mitochondria Different-Phenotype (%) [11]: 4%
- Population Mitotic Cells (%) [11]: 22%
- Population Normal (%) [11]: 97%
- Population Pyknosed Nuclei (%) [11]: 13%
- Population Tubulin-Different-Phenotype (%) [11]: 32%
- Population Apoptotic (%) [12]: 37%
- Population Fragmented Nuclei (%) [12]: 50%
- Population Healthy Nuclei (%) [12]: 44%
- Population Hoechst High Intensity Objects (%) [12]: 3%
- Population Membrane Permeable-Phenotype (%) [12]: 6%
- Population Mitochondria Different-Phenotype (%) [12]: 3%
- Population Mitotic Cells (%) [12]: 62%
- Population Normal (%) [12]: 96%
- Population Pyknosed Nuclei (%) [12]: 5%
- Population Tubulin-Different-Phenotype (%) [12]: 46%

SMILES: CC(=O)O[C@H]1C(=O)[C@@]2(C)[C@H]([C@H](OC(=O)c3ccccc3)[C@]3(O)C[C@H](OC(=O)[C@H](O)[C@@H](NC(=O)c4ccccc4)c4ccccc4)C(C)=C1C3(C)C)[C@]1(OC(C)=O)CO[C@@H]1C[C@@H]2O [PACLITAXEL]
- Population Apoptotic (%) [3]: 65% and 41%
- Population Fragmented Nuclei (%) [3]: 19% and 23%
- Population Healthy Nuclei (%) [3]: 63% and 56%
- Population Hoechst High Intensity Objects (%) [3]: 5% and 3%
- Population Membrane Permeable-Phenotype (%) [3]: 0% and 1%
- Population Mitochondria Different-Phenotype (%) [3]: 10% and 9%
- Population Mitotic Cells (%) [3]: 34% and 58%
- Population Normal (%) [3]: 94% and 96%
- Population Pyknosed Nuclei (%) [3]: 16% and 19%
- Population Tubulin-Different-Phenotype (%) [3]: 17% and 19%
- Total Cell Count [3]: 167 and 151
- Population Apoptotic (%) [4]: 39% and 43%
- Population Fragmented Nuclei (%) [4]: 34% and 32%
- Population Healthy Nuclei (%) [4]: 39% and 32%
- Population Hoechst High Intensity Objects (%) [4]: 1%
- Population Membrane Permeable-Phenotype (%) [4]: 6% and 8%
- Population Mitochondria Different-Phenotype (%) [4]: 13% and 19%
- Population Mitotic Cells (%) [4]: 60% and 56%
- Population Normal (%) [4]: 98%
- Population Pyknosed Nuclei (%) [4]: 25% and 34%
- Population Tubulin-Different-Phenotype (%) [4]: 44% and 52%
- Total Cell Count [4]: 111 and 142
- Population Apoptotic (%) [7]: 70% and 60%
- Population Fragmented Nuclei (%) [7]: 19% and 21%
- Population Healthy Nuclei (%) [7]: 63% and 58%
- Population Hoechst High Intensity Objects (%) [7]: 1% and 3%
- Population Membrane Permeable-Phenotype (%) [7]: 0% and 1%
- Population Mitochondria Different-Phenotype (%) [7]: 9% and 13%
- Population Mitotic Cells (%) [7]: 29% and 40%
- Population Normal (%) [7]: 98% and 96%
- Population Pyknosed Nuclei (%) [7]: 16% and 20%
- Population Tubulin-Different-Phenotype (%) [7]: 12% and 24%
- Total Cell Count [7]: 164 and 155
- Population Apoptotic (%) [8]: 30% and 62%
- Population Fragmented Nuclei (%) [8]: 36% and 27%
- Population Healthy Nuclei (%) [8]: 45% and 43%
- Population Hoechst High Intensity Objects (%) [8]: 2% and 4%
- Population Membrane Permeable-Phenotype (%) [8]: 6% and 11%
- Population Mitochondria Different-Phenotype (%) [8]: 10% and 19%
- Population Mitotic Cells (%) [8]: 70% and 37%
- Population Normal (%) [8]: 97%
- Population Pyknosed Nuclei (%) [8]: 18% and 29%
- Population Tubulin-Different-Phenotype (%) [8]: 40% and 48%
- Total Cell Count [8]: 114 and 125
- Population Apoptotic (%) [11]: 76% and 84%
- Population Fragmented Nuclei (%) [11]: 31% and 28%
- Population Healthy Nuclei (%) [11]: 50% and 53%
- Population Hoechst High Intensity Objects (%) [11]: 4%
- Population Membrane Permeable-Phenotype (%) [11]: 0%
- Population Mitochondria Different-Phenotype (%) [11]: 16% and 18%
- Population Mitotic Cells (%) [11]: 23% and 16%
- Population Normal (%) [11]: 95%
- Population Pyknosed Nuclei (%) [11]: 17%
- Population Tubulin-Different-Phenotype (%) [11]: 20% and 23%
- Total Cell Count [11]: 177 and 150
- Population Apoptotic (%) [12]: 54% and 56%
- Population Fragmented Nuclei (%) [12]: 48% and 41%
- Population Healthy Nuclei (%) [12]: 42% and 47%
- Population Hoechst High Intensity Objects (%) [12]: 0% and 1%
- Population Membrane Permeable-Phenotype (%) [12]: 3% and 8%
- Population Mitochondria Different-Phenotype (%) [12]: 9% and 14%
- Population Mitotic Cells (%) [12]: 45% and 43%
- Population Normal (%) [12]: 100% and 98%
- Population Pyknosed Nuclei (%) [12]: 8% and 11%
- Population Tubulin-Different-Phenotype (%) [12]: 40% and 54%
- Total Cell Count [12]: 129 and 146
